# Insulin prom act: TRM-6 insulin promoter activation | TRM-6 cells, insulin promoter eGFP reporter, imaging; plate-scaled: unstimulated 0, stimulated control 100 | activation, % at 2 µM | hit rate 0.81% among 130,000 | AID 1296;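 active = activation at 2 µM above a set limit, confirmed on inspection of the cell images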;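 also: share of cells whose green reporter signal exceeds an intensity cutoff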
#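 Test system: human fetal islet-derived TRM-6 cells with tamoxifen-inducible insulin promoter–eGFP reporter. Compound dosing: 2 µM final, single concentration. Incubation: tamoxifen pre-incubation 15 h overnight, then compound exposure 48 h at 37 °C. Signal: fixed-cell fluorescence microscopy, eGFP plus Hoechst.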
# * = called active by the depositor. Many of the other results were omitted from the sample, so hits are more common in it than they were.
SMILES,Insulin prom act
Cc1ccc(S(=O)(=O)CC(=O)Nc2ccc(Cl)cn2)cc1,-82
Cc1cc(C)c(S(=O)(=O)NCC(=O)NCc2ccco2)c(C)c1,0
CCOc1ccc(C(C)NC(=O)c2cccc(F)c2)cc1 (stereo not given),9
CCOCC(=O)Nc1nnc(COC)s1,-3
O=C(CCc1c[nH]c2ccccc12)NCC(=O)Nc1ccc(F)c(F)c1F,-8
COCc1cc(C)nc(N2CCc3ccccc32)c1C#N,0
COC(=O)c1ccccc1NC(=O)CSCC(=O)Nc1ccccc1,-3
CS(=O)(=O)N(CC(=O)NCCSCc1ccccc1)c1ccc2c(c1)OCO2,204*
CCOc1ccc(NC(=O)c2sc(N3CCOCC3)nc2-c2ccccc2)cc1,-6
CNc1nc(C)nc(-n2nc(C)cc2C)n1,660*
Cc1ccc(OCC(=O)Nc2ccc(N3CCCC3)cc2)cc1C,163*
c1coc(Cn2c(SCc3nc4ccccc4[nH]3)nnc2-c2cccs2)c1,123*
O=C(CCCn1c(=O)[nH]c2cc(Cl)ccc2c1=O)NCCCN1CCN(c2ccc(F)cc2)CC1,267*
CCOC(=O)c1cc2ccccc2n1CCN(CC)CC,78*
Cc1cc(C)n(CCCN2C(=O)c3cccc4cccc(c34)C2=O)n1,9
Cc1nn(-c2ccccc2)cc1C(=S)Nc1ccccc1,-7
CCOc1ccc(-n2c(SCC(=O)Nc3ccccc3C)n[nH]c2=O)cc1,-3
N#Cc1cccc(NC(=O)CSc2ccccc2)c1,-9
COc1ccc(-c2nc3cc(NC(=O)Cc4ccc(OC)c(OC)c4)ccc3o2)cc1,-6
COc1ccccc1/C=C/C(=O)NC(=S)N(C)C1CCCCC1,-5
COc1ccccc1Nc1nnc(C)c(=O)[nH]1,-7
CCCCNC(=S)N1CCn2cccc2C1c1ccccc1 (stereo not given),0
O=C(NC(=S)Nc1ccc2c(c1)C(=O)c1ccccc1C2=O)c1ccc(F)cc1,-7
Cc1ccccc1C(=O)Nc1ccccc1-n1cccc1,1
Cc1ccc(N2C(=O)/C(=C\c3ccco3)SC2=S)cc1,-3
SMILES,Insulin prom act
CCN(CC)c1ccc(C2NC(=O)NC(C)=C2C(=O)Nc2ccccc2)cc1 (stereo not given),109
O=C(NCCCn1ccnc1)c1cccc(S(=O)(=O)Nc2ccccc2F)c1,-9
COc1ccc(CCn2c(-c3ccco3)nc3nc4ccccc4nc32)cc1,179*
COc1ccc(C2NC(=O)NC(C)=C2C(C)=O)cc1 (stereo not given),129
C=CCn1c(Cc2cccs2)nnc1SC/C=C/c1ccccc1,81*
CSc1nsc(/C=C/Nc2ccc(C)c(C)c2)c1C#N,669*
COc1ccc(C2C(C(C)=O)=C(Nc3ccccc3)CC(C)(O)C2C(C)=O)cc1OC (stereo not given),215
CCCn1c(SCC(=O)Nc2ccc(C(=O)Nc3ccccc3OC)cc2)n[nH]c1=O,7
CC(C)n1cc(/C=C(\C#N)S(=O)(=O)c2ccccc2)c2ccccc21,9
COc1cc(C(=O)Nc2c(C)cc(C)cc2C)c([N+](=O)[O-])cc1OC,-7
O=C(CN1CCCc2ccccc21)NCc1ccccc1Cl,9
CCOc1ccc2c(c1)C(C)=CC(C)(C)N2C(=O)Nc1ccccc1,81*
O=C(Oc1c(CN2CCOCC2)cc(Cl)c2cccnc12)c1ccccc1,9
O=C(O)c1cn(-c2ccccc2)c(=O)c2ccccc12,-70
O=C1CC(C(=O)Nc2cccc(F)c2)n2ncnc2N1 (stereo not given),9
CC(C)(C)NC(=O)c1ccncc1,10
CC(C)NC(=O)NC(=O)COC(=O)/C=C/c1ccccc1[N+](=O)[O-],-6
COc1ccc(CNC(=O)C/C(C)=N/NC(=O)C23CC4CC(CC(C4)C2)C3)cc1,0
CCOC(=O)CNC(=O)CSc1nnc(-c2ccccc2)n1Cc1ccco1,-6
COC(=O)c1ccc(NC(=O)CN2C(=O)CNC2=O)cc1,0
c1cnc(N2CCN(Cc3ccc4c(c3)OCO4)CC2)nc1,314*
Cc1ccc(C)c(C(=O)NCc2ccncc2)c1,5
CC(C)(C)n1nnnc1CN1CCN(C(c2ccccc2)c2ccccc2)CC1,-7
Cc1ccc(C)c(NC(=S)NCc2cccn2C)c1,-9
O=C(c1ccccc1)c1ccc(OCC(O)CN2CCOCC2)cc1 (stereo not given),233
SMILES,Insulin prom act
CCC(C)(C)n1nnnc1C(c1ccc(C)cc1)N1CCN(Cc2ccc3c(c2)OCO3)CC1 (stereo not given),-3
Cc1ccc(NC(=O)c2cccc(S(=O)(=O)N(C)c3ccccc3)c2)cc1S(=O)(=O)N1CCOCC1,3
COCCCn1c(-c2ccsc2)nc2c1c(=O)[nH]c(=O)n2Cc1ccccc1,-8
Cc1c(C(=O)OC(C)C)sc(NC(=O)C2CCCO2)c1C(=O)OC(C)C (stereo not given),3
COc1ccc(N2CCN(C(=O)CCCn3c(=O)[nH]c4cc(Cl)ccc4c3=O)CC2)cc1,-74
CCc1ccc(-c2cn(C3CCCCC3)c(=S)[nH]2)cc1,0
N#C/C(=C/c1ccc(-c2ccc(S(N)(=O)=O)cc2)o1)c1nc2ccccc2s1,257*
O=C(O)/C=C/C(=O)c1ccc2c(c1)NC(=O)CO2,7
COc1ccc(CNC(=O)CN2C(=O)C3C4C=CC(C4)C3C2=O)cc1 (stereo not given),7
CN(C)c1nc(NS(=O)(=O)c2ccc(Cl)cc2)nc(N(C)C)n1,-71
COc1ccccc1N1CCN(c2nc3c(C)cccn3c(=O)c2C=O)CC1,2
N#Cc1c2c(c(-c3ccccc3Cl)[nH]c1=S)CCCC2,0
COC(=O)CCC(=O)NN1C(=O)c2ccccc2C1=O,10
CC1CCCN(CCCOc2ccc([N+](=O)[O-])cc2)C1 (stereo not given),8
Cc1ccc(CN2CCN(C(=O)c3ccco3)CC2)cc1,422*
CCCSc1nc(C)cc(C)c1C(N)=O,8
CCCn1c(CN2CCCCC2CC)nc2c1c(=O)n(C)c(=O)n2C (stereo not given),600*
O=C(Nc1cc(C(F)(F)F)cc(C(F)(F)F)c1)c1ccc(Cn2cc(C(F)(F)F)ccc2=O)cc1,-4
Cc1cccc(C)c1N(CC(O)Cn1c2ccccc2c2ccccc21)S(C)(=O)=O (stereo not given),89*
Cc1ccc2nc(Nc3ccc4[nH]c(=O)[nH]c4c3)c(-n3nc(C)cc3C)nc2c1,-28
CCOC(=O)c1c(NC(=O)CN2CCN(C(=O)c3ccco3)CC2)sc2c1CCCC2,319
CCOc1ccc(CNC(=S)N/N=C\c2ccc([N+](=O)[O-])cc2)cc1,0
O=C(COC(=O)C1(c2ccc(Cl)cc2)CCCC1)NC1CCS(=O)(=O)C1 (stereo not given),-8
CC(C)N(C(=O)CSc1nnc(Cc2csc(Nc3ccccc3)n2)o1)C(C)C,0
COc1ccc(/C=C2\SC(=NCc3ccccc3)N(Cc3ccccc3)C2=O)cc1OC,9
O=S(=O)([O-])CCC[n+]1c(/C=C\Nc2ccccc2)oc2ccc(-c3ccccc3)cc21,376*
CCOC(=O)C1CCCN(c2cc(=O)n(C3CCCCC3)c(=O)[nH]2)C1 (stereo not given),124*
Cc1c(NC(=O)c2ccc3ncccc3c2)c(=O)n(-c2ccccc2)n1C,-5

# Bioassay records: PubChem BioAssay, Columbia University Molecular Screening Center
